# Screening data: PubChem, The Scripps Research Institute Molecular Screening Center
# Hits are enriched below; roughly 3.7% of the tested compounds scored in any of these assays.
# rCAG binder: binds r(CAG) RNA repeats; r(CAG) RNA repeat, TO-PRO-1 dye displacement fluorescence; inhibition, % at 3 µM; 370,000 tested, 1.3% active;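 active = inhibition above the plate cutoff, the mean of all test compounds on that plate plus 3 SD, cut at about 35% in these data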;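 note: 0% = DMSO alone and 100% = 100 µM mitoxantrone as full dye displacement; higher means more dye released from RNA so lower well fluorescence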
# TAAR1 antagonist: human TAAR1 antagonism | CHO RD-HGA16 TAAR1, Fluo-8 calcium fluorescence, antagonist | AID 624466 | inhibition, % at 3 µM | 360,000 tested, 1.5% active | Q96RJ0;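 active = inhibition above a per-plate cutoff, the mean inhibition of test compounds on that plate plus 3 SD, cut at about 49% in these data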;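 note: 0% = DMSO plus EC80 beta-PEA response and 100% = DMSO alone without agonist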
# Target sequence (Q96RJ0 whole entry, looked up): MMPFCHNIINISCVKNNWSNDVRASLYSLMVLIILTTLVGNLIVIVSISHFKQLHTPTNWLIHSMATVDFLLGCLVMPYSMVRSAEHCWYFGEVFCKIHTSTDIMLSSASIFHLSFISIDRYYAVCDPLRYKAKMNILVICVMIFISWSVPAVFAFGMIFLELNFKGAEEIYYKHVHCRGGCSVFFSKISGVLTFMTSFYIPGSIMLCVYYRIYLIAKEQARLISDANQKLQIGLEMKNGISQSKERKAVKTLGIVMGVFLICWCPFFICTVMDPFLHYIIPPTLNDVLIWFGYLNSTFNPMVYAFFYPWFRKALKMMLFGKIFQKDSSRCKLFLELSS
#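 Material: RD-HGA16 CHO cells with stable hTAAR1 and Gα16; Dosing: single nominal final test compound concentration of 3 µM; Schedule: seeding 17-24 h prior, 75-min 37 °C, 30-min RT dye loading; Detection: kinetic Fluo-8 calcium fluorescence measurement; Measure: % inhibition from peak post-agonist over basal fluorescence ratio; Benchmarks: vehicle and agonist controls.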
# TAAR1 ag: human TAAR1 agonism; CHO RD-HGA16 TAAR1, Fluo-8 calcium fluorescence; vehicle wells 0%, saturating PEA agonist 100%; activation, % at 3 µM; 360,000 tested, 0.99% active;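 active = activation above the mean activation of all test compounds in the run plus 3 SD, cut at about 38% in these data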
#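 Assay system: CHO-derived RD-HGA16 cells with stable Gα16 and human TAAR1; timing: 17-24 h seeding, 75 min 37 °C dye, 30 min RT; read-out: % activation from peak over basal fluorescence ratio, DMSO-to-PEA scaled; measured by: kinetic Fluo-8 calcium fluorescence; benchmarks: low control DMSO, high control PEA (EC100); doses: 3 µM single concentration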
# HCV NS3 hel inh: HCV NS3 helicase inhibition | NS3 helicase DNA unwinding, Cy5 molecular beacon fluorescence | 290,000 tested, 0.56% active | inhibition, % at 10.9 µM | AID 1800;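 active = inhibition above the mean of all tested compounds plus 3 SD, set per campaign, cut at about 35% in these data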;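 note: 0% = DMSO wells and 100% = thioflavine S control wells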
#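 Control set: DMSO versus 110 µM thioflavine S; Material: NS3 helicase fragment of HCV; Measured by: Cy5 fluorescence at 0 and 60 min, beacon hairpin quenching; Read-out basis: percent inhibition from t60/t0 fluorescence ratio; Times: reaction time 60 min, 25 °C; Repeats: single replicate; Compound dosing: single dose, 10.9 µM nominal final, DMSO 0.8% final.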
# core dimer inh: HCV core protein dimerization inhibition. TR-FRET GST/Flag-core106 dimerization, 1536-well. inhibition, % at 5 µM. AID 1899. 300,000 tested, 0.33% active;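 active = inhibition above the mean of all tested compounds plus 3 SD, set per screening campaign, cut at about 45% in these data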
#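 Material: Tagged HCV core106 pair (GST and Flag) | Amount: GST-core106 13.5 nM, Flag-core106 17 nM | Medium: KF-containing HEPES buffer, pH 7.45, DTT, CHAPS, BSA | Reagent: Eu donor and XL665 acceptor anti-tag antibodies | Schedule: 4 h at 22.5 °C | Technique: Time-resolved FRET, ex 340 nm, em 617 and 671 nm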
# NS3 helicase cf: HCV NS3 helicase inhibition, confirmation assay | shares compounds with HCV NS3 hel inh | NS3 helicase DNA unwinding, Cy5 molecular beacon fluorescence | inhibition, % at 10.9 µM | 1,600 tested, 31% active | AID 1943;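 active = inhibition above the mean of all tested compounds plus 3 SD, cutoff set per campaign, cut at about 36% in these data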
# FID counter trip: intercalator displacement, NS3 helicase counter-screen; 1,600 tested, 4% active; DNA fluorescent intercalator displacement, fluorescence; AID 1945; shares compounds with HCV NS3 hel inh; inhibition, % at 7.9 µM; in the data active = inhibition above about 37%;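 note: 0% = vehicle and 100% = reference compound; higher means more displacement of ethidium bromide from the DNA hairpin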
# FID counter DR: counter-screen for HCV NS3 helicase inhibitors: DNA intercalator displacement dose response. shares compounds with HCV NS3 hel inh. 120 tested, under 10 active. IC50, µM. fluorescent intercalator displacement from DNA, fluorescence; call rule not given here
# rCAG bind conf: r(CAG) RNA repeat binding, confirmation; shares compounds with rCAG binder; TO-PRO-1 dye displacement fluorescence; inhibition, % at 3 µM; 4,300 tested, 70% active;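 active = inhibition above a per-plate cutoff, the mean inhibition of sample wells plus 3 SD, cut at about 35% in these data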;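 note: loss of TO-PRO-1 fluorescence as compound displaces dye from 1x1 AA loop RNA; 0% = DMSO only wells and 100% = 100 µM mitoxantrone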
# dCAG dye counter: DNA CAG dye complex inhibition counter-screen; shares compounds with rCAG binder; d(CAG) DNA oligo TO-PRO-1 dye displacement, fluorescence; inhibition, % at 3 µM; 4,300 tested, 94% active;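 active = inhibition above its plate's cutoff, the mean test-well inhibition plus 3 SD, cut at about 4.8% in these data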;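 note: 0% = DNA dye mix with DMSO and 100% = 100 µM mitoxantrone; hits displace the dye from DNA and so lower well fluorescence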
# Starred values were filed as active, the others as inactive; i = inactive; · = not tested or not shown.
SMILES,rCAG binder,TAAR1 antagonist,TAAR1 ag,HCV NS3 hel inh,core dimer inh,NS3 helicase cf,FID counter trip,rCAG bind conf,dCAG dye counter,others
O=C(NN1C(=O)/C(=C/C=C/c2ccco2)SC1=S)c1ccncc1,77*,-19,1,40*,47*,78*,7,81*,48*,
Cc1cccc(NS(=O)(=O)c2ccc3c(c2)CCN3C(=O)CCC(=O)O)c1,7,-4,0,7,9,·,·,·,·,
CCN(Cc1ccccc1)S(=O)(=O)c1ccc(C(=O)N(CCCN(C)C)c2nc3cc(C)cc(C)c3s2)cc1,-1,24,27,·,-10,·,·,·,·,
COC(=O)c1c(-c2ccc(C)cc2)csc1NC(=O)C1CC=CCC1C(=O)O (configuration not stated),38*,-18,4,39*,2,53*,-22,38*,8.5*,
Cc1sc2nc3c(SC(C)C(=O)O)cc(C(=O)c4ccccc4O)cn3c(=O)c2c1C (configuration not stated),77*,-3,4,45*,18,70*,56*,85*,61*,
COc1ccc(OC)c(/C=C2\SC(=S)N(C(C(=O)O)c3ccccc3)C2=O)c1 (configuration not stated),55*,-9,24,47*,13,84*,16,77*,44*,
Nc1c(C(=O)Nc2ccc(F)cc2)sc2nc(-c3ccco3)ccc12,35*,21,6,41*,40,-6,10,55*,26*,
C#CCNC(=O)C[C@H]1C(=O)N(CCCOC)C2=CCCC[C@@]21C(=O)OCC,2,·,·,·,·,·,·,·,·,
COC(=O)[C@H](C)[C@@H]1C[C@@]1(C)[C@@H](NC(=O)OCc1ccccc1)c1ccccc1,-7,29,14,-7,4,·,·,·,·,
CCNc1ccc(Br)cc(C(=O)/C=C/c2ccc3c(c2)OCO3)c1=O,39*,-15,1,47*,58*,41*,-5,36*,18*,
COc1ccc(CNc2cccc3[nH]c(C(F)(F)F)nc23)cc1OC,44*,3,0,42*,2,3,-13,13,9.4*,
O=C(Nc1ccccc1)Nc1ccc2nnsc2c1,5,3,30,-4,-4,·,·,·,·,
C=CC[C@@H](Cc1ccc(F)cc1)C(=O)OC[C@H]1CCCN1C(=O)[C@@H](CC=C)CC(=O)N[C@@H](CO)Cc1ccccc1,3,16,10,·,·,·,·,·,·,
CCCCc1c(-c2ccccc2)ncn1CCc1ccccc1OC,0,41,3,·,·,·,·,·,·,
O=C1/C(=C/C=C/c2ccco2)SC(=S)N1c1ccc(O)cc1,74*,-7,-2,51*,74*,91*,21,77*,46*,FID counter DR=i
COC(=O)[C@]12C[C@H](CC(=O)NCCC(C)C)C(=O)N(Cc3ccccc3)C1=C[C@H](COCc1ccccc1)O[C@@H]2C,4,·,·,·,·,·,·,·,·,
O=C(NN=C1CCN(Cc2ccccc2)CC1)c1cc2ccccc2cc1O,52*,7,0,39*,37,29,-12,57*,30*,
Cc1noc(NS(=O)(=O)c2ccc(NC(=O)CS(=O)(=O)c3ccccc3)cc2)c1C,15,-5,0,0,2,·,·,·,·,
CCOC(=O)c1sc(N2C(=O)C(O)=C(C(=O)c3ccco3)C2c2cccc([N+](=O)[O-])c2)nc1C (configuration not stated),70*,-33,0,105*,17,115*,24,82*,50*,
Cc1sc(NC(=O)C2CCCCC2C(=O)O)c(C(N)=O)c1-c1ccc(C(C)C)cc1 (configuration not stated),37*,9,23,39*,14,77*,-22,54*,16*,
CN(C)S(=O)(=O)c1cccc(NC(=S)N/N=C/c2cc(Br)ccc2O)c1,46*,30,13,46*,5,53*,12,55*,21*,
Oc1ccc(Br)cc1-c1cc(-c2ccccc2)n[nH]1,27,30,9,-10,5,·,·,·,·,
Cc1ccccc1CN1CCCCC(NC(=O)Nc2cccc([N+](=O)[O-])c2)C1=O (configuration not stated),6,·,·,·,·,·,·,·,·,
O=C(Nc1ccc(Cl)cc1)Nc1nnc(-c2ccncc2)s1,16,-2,12,-1,-6,·,·,·,·,
O=C(Nc1ccc(Cl)cc1)[C@@H]1[C@@H]2C(=O)N(c3cccc(F)c3)C(=O)[C@@H]2[C@H]2C=CC=NN21,18,-3,9,21,20,·,·,·,·,
SMILES,rCAG binder,TAAR1 antagonist,TAAR1 ag,HCV NS3 hel inh,core dimer inh,NS3 helicase cf,FID counter trip,rCAG bind conf,dCAG dye counter,others
O=C(N/N=C/c1cc(Cl)c(O)c(Cl)c1)c1cc2c(ccc3ccccc32)o1,86*,47,1,45*,2,53*,-6,78*,40*,FID counter DR=>79
N#CC1=C(S)N(c2ccccc2)C(c2ccc(-c3ccccc3Cl)o2)NC1=O (configuration not stated),52*,-14,0,42*,24,51*,1,76*,40*,
Cc1ccc(C2CC(=O)N3CN(c4ccc(Br)cc4)CSC3=C2C#N)o1 (configuration not stated),63*,-15,0,37*,48*,72*,6,49*,18*,FID counter DR=>79
CN(C)c1cccc2c(S(=O)(=O)NC(=O)[C@H]3O[C@@H](n4ccc(=O)[nH]c4=O)[C@H](O)[C@@H]3O)cccc12,4,-22,4,·,·,·,·,·,·,
Cc1ccc(C(=O)N2CCCC2)cc1S(=O)(=O)Nc1ccccc1,-1,6,4,1,-10,·,·,·,·,
CC(C)C[C@@H](CO)N1Cc2nnn(Cc3ccccc3)c2-c2ccccc2S1(=O)=O,1,·,·,·,·,·,·,·,·,
COC1=C/C(=C/c2c(N)n3nc(-c4ccc(C)cc4)sc3nc2=O)C=CC1=O,63*,6,13,44*,·,25,-15,59*,19*,
O=C(O)c1cc(NC(=O)c2cccc(N3C(=O)c4ccccc4C3=O)c2)cc(C(=O)O)c1,8,-6,1,-5,7,·,·,·,·,
COc1cccc(NS(=O)(=O)c2ccc3c(c2)C2C=CCC2C(c2ccc(C(=O)O)cc2)N3)c1 (configuration not stated),96*,7,-1,43*,11,52*,42*,90*,62*,
CCOC(=O)CC[C@@]1(C(=O)OCC)C[C@@H](CC(=O)N2CCSCC2)C(=O)N2CCCC=C21,4,·,·,·,·,·,·,·,·,
